According to paper PMC5699463 (Journal of the American Chemical Society, 2017):
≈ marks a conversion by molar mass, not a printed value.

How the values were obtained:
[1] = test system: B. subtilis; assay: Growth inhibition of B. subtilis; format: cell-based, Bacillus subtilis
[2] = test system: B. subtilis strain KS002 (TagGH replaced with S. aureus TarGH); assay: Disk diffusion assay against B. subtilis strain KS002 expressing S. aureus TarGH; format: cell-based, Bacillus subtilis; details: strain expressing the S. aureus transporter
[3] = test system: Lipid II pool levels in S. aureus; assay: Assay to detect Lipid II abundance after antibiotic treatment; format: cell-based, Staphylococcus aureus; details: S. aureus cultures treated for ten minutes
How it was run: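 S. aureus cultures were exposed for 10 min to test compound or to peptidoglycan-synthesis inhibitor controls that either deplete or accumulate Lipid II. Lipid II was then extracted and labelled with biotin-d-Lys to measure its pool level.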

[4] = test system: wildtype S. aureus (Newman); assay: Growth inhibition; format: cell-based, Staphylococcus aureus
[5] = test system: wildtype B. subtilis; assay: Disk diffusion assay against wildtype B. subtilis; format: cell-based, Bacillus subtilis
[6] = biological target: TarGH (Staphylococcus aureus, UniProt Q2G2X5); assay: ATPase activity of reconstituted TarGH in proteoliposomes; format: biochemical; details: 1.0 µM compound; compared with TarH E169Q mutant
[7] = test system: S. aureus ΔtarO knockout strain; assay: Counterscreen: growth inhibition of WTA null; format: cell-based, Staphylococcus aureus
How it was run: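 Library compounds were screened in duplicate at ~15 µM final against wildtype S. aureus Newman. In parallel they were counterscreened against the WTA-null ΔtarO strain to find growth inhibition that is suppressed when WTA is absent. Growth was read as OD600 and averaged over the duplicates.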

| Compound | growth inhibition of B. subtilis [1] | zone of inhibition [2] | effect on Lipid II pool levels [3] | minimum inhibitory concentration (MIC) [4] [µg/mL] | MIC relative to that of targocil ([4]; compared with targocil) | zone of inhibition [5] | ATPase activity of the WT transporter in the presence of compound [6] | activity against the ΔtarO strain [7] |
| --- | --- | --- | --- | --- | --- | --- | --- | --- |
| Cc1c(CC(=O)N2CCC[C@H]2C(=O)O)c(=O)oc2c(C)c3occ(-c4ccc(Cl)cc4)c3cc12 [Compound 2] | did not inhibit growth | dose-dependent inhibition zone | depleted Lipid II | 0.125 (≈ 0.26 µM) | eight-fold lower | did not show a zone of inhibition | comparable to that of a TarGH mutant containing a mutation that impairs ATP hydrolysis | no activity |
| CCN(CC)c1nc2c(S(=O)(=O)c3ccc(Cl)cc3)nnn2c2cc(OC)c(OC)cc12 [targocil] |  |  | depleted Lipid II |  |  |  |  |  |
| bacitracin |  |  | depleted Lipid II |  |  |  |  |  |
